For test [1], the system named is MCF7. The test is described as follows: Induction of mitochondrial dysfunction in human MCF7 cells assessed as mitochondria fusion at 400 nM after 6 hrs in presence of UV irradiation by Mitotracker Orange CMTM-ROS staining-based confocal microscopic analysis. It is filed as functional, cell-based. The method in brief:
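MCF7 cells (4x10^5) on glass slides for 24 h. Live-labelled with MitoTracker Orange CMTM-ROS (150 nM) for 45 min in phenol red- and serum-free medium. Compound then added and cells irradiated at 365 nm (1.5 J/cm2). Fixed in 2% PFA and nuclei counterstained. Mitochondrial network morphology imaged by confocal microscopy (ex 543, em 560–620 nm) 6 h post-treatment, with untreated, irradiated and non-irradiated controls.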

Test [2] has as its system MCF7. The test is described as follows: Induction of lysosomal activation in human MCF7 cells at 400 nM after 6 hrs under UV-irradiation by Lysotracker Green DND 26 staining-based confocal microscopic analysis. The test is classed as functional, cell-based. An outline of the steps:
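MCF7 cells (4x10^5) on glass slides for 24 h. Medium replaced with phenol red- and serum-free medium containing LysoTracker Green DND-26 (175 nM) for 45 min. Compound then added and cells irradiated at 365 nm (1.5 J/cm2). Cells then PBS-washed, fixed in 2% PFA and mounted. Acidic compartments imaged by confocal microscopy (ex 488, em 500–530 nm) against non-irradiated and untreated controls.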

The test system of test [3] is MCF7. The test can be described thus: Induction of ROS generation in human MCF7 cells at 0.4 uM preincubated for 30 mins followed by irradiation at 1.5 J/cm2 for 2 hrs by H2DCFDA probe-based fluorescence assay (reference value: 100%). It is filed as functional. An outline of the steps: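 MCF7 cells (3x10^4/well) seeded 24 h ahead to 80–90% confluence. Compound given for 30 min in phenol red- and serum-free medium. H2DCFDA (10 µM) added 15 min before irradiation at ~365 nm, 1.5 J/cm2. Fluorescence read 2 h after light (ex 485, em 535 nm) as % of untreated irradiated controls. Non-irradiated plates run alongside; three independent experiments.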

The source made the active and inactive calls. The calls are words filed in the database; no cut-off is given here.

Activity data for one molecule are collected here from ChEMBL document CHEMBL4325899, “Synthesis and photocytotoxic activity of [1,2,3]triazolo[4,5-h][1,6]naphthyridines and [1,3]oxazolo[5,4-h][1,6]naphthyridines” (Eur J Med Chem, 2019).

As to `CCCCCCCCCCCCCC(=O)O[C@@H]1[C@@H](C)[C@@]2(O)[C@@H](C=C(CO)C[C@]3(O)C(=O)C(C)=C[C@@H]23)[C@@H]2C(C)(C)[C@]12OC(C)=O` [PHORBOL MYRISTATE ACETATE], the outcome in the test on MCF7 [1] and in the test with MCF7 [2] was Active. This molecule also yielded an Activity in the test on MCF7 [3] of 120%.
